Experimental data taken from ChEMBL document CHEMBL1649165, “Activity profile in vitro of micafungin against Spanish clinical isolates of common and emerging species of yeasts and molds” (2009).
Values after ≈ are worked out from the molar mass of the structure shown.

Tests used:
Type in all cases: functional
Candida albicans = experiment: Antimicrobial activity against Candida albicans by broth microdilution method
How it was run: (§1)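 Clinical isolates from human patients, tested by broth microdilution using the AFST-EUCAST reference procedure for fermentative yeasts. The MIC was read per that reference method.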

Candida tropicalis = experiment: Antimicrobial activity against Candida tropicalis by broth microdilution method; how it was run: as §1
Pichia kudriavzevii = experiment: Antimicrobial activity against Candida krusei by broth microdilution method; how it was run: as §1
Clavispora lusitaniae = experiment: Antimicrobial activity against Candida lusitaniae by broth microdilution method; how it was run: as §1
Debaryomyces hansenii = experiment: Antimicrobial activity against Candida famata by broth microdilution method; how it was run: as §1
Pichia norvegensis = experiment: Antimicrobial activity against Candida norvegensis by broth microdilution method; how it was run: as §1
Candida metapsilosis = experiment: Antimicrobial activity against Candida metapsilosis by broth microdilution method; conditions: Lodderomyces metapsilosis; how it was run: as §1
Candida orthopsilosis = experiment: Antimicrobial activity against Candida orthopsilosis by broth microdilution method; conditions: Lodderomyces orthopsilosis; how it was run: as §1
[1] = system: Kazachstania pintolopesii; experiment: Antimicrobial activity against Candida pintolopesii by broth microdilution method; conditions: Arxiozyma pintolopesii; how it was run: as §1
[Candida] zeylanoides = Antimicrobial activity against Candida zeylanoides by broth microdilution method; conditions: Dujonia zeylanoides; how it was run: as §1
Saccharomyces cerevisiae = experiment: Antimicrobial activity against Saccharomyces cerevisiae by broth microdilution method
[2] = system: Cryptococcus deneoformans; experiment: Antimicrobial activity against Cryptococcus neoformans var. neoformans by broth microdilution method
How it was run: (§2)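 Clinical isolates of nonfermentative yeasts, tested by broth microdilution following EUCAST recommendations. The only change from that method was a minor modification to improve growth.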

Trichosporon asahii = experiment: Antimicrobial activity against Trichosporon asahii by broth microdilution method
How it was run: (§3)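 Nonfermentative yeast clinical isolates (Rhodotorula, Trichosporon) tested by broth microdilution. The EUCAST yeast recommendations were followed strictly, with one minor modification to improve growth. MIC was read as the endpoint.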

Trichosporon inkin = experiment: Antimicrobial activity against Trichosporon inkin by broth microdilution method; how it was run: as §3
Trichosporon jirovecii = experiment: Antimicrobial activity against Trichosporon jirovecii by broth microdilution method; conditions: Cutaneotrichosporon jirovecii; how it was run: as §3
Naganishia albida = experiment: Antimicrobial activity against Cryptococcus albidus by broth microdilution method; how it was run: as §2
Ustilago = experiment: Antimicrobial activity against Ustilago spp by broth microdilution method
Trichosporon domesticum = experiment: Antimicrobial activity against Trichosporon mycotoxinivorans by broth microdilution method; conditions: Apiotrichum domesticum
How it was run: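 Spanish human clinical isolates were tested as nonfermentative yeasts by broth microdilution. The method strictly followed the EUCAST recommendations, with a minor modification to improve growth, and the read-out was the MIC.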

Trichosporon = experiment: Antimicrobial activity against Trichosporon spp. by broth microdilution method; how it was run: as §3
Aspergillus versicolor = experiment: Antimicrobial activity against Aspergillus versicolor by broth microdilution method
How it was run: (§4)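 Clinical mould isolates, tested by broth microdilution using the AFST-EUCAST reference method for filamentous fungi. For echinocandins, the endpoint was the minimum effective concentration: the lowest drug concentration giving aberrant hyphal growth, read with an inverted microscope.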

Aspergillus ustus = experiment: Antimicrobial activity against Aspergillus ustus by broth microdilution method; how it was run: as §4
Fennellia nivea = experiment: Antimicrobial activity against Aspergillus niveus by broth microdilution method; how it was run: as §4
Aspergillus = experiment: Antimicrobial activity against Aspergillus spp. by broth microdilution method; how it was run: as §4
Fusarium solani = experiment: Antimicrobial activity against Fusarium solani by broth microdilution method
How it was run: (§5)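 Filamentous fungus clinical isolates tested by the AFST-EUCAST reference broth microdilution method for moulds. For echinocandins, the endpoint was the minimum effective concentration: the lowest drug concentration giving aberrant hyphal growth, read with an inverted microscope.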

Paecilomyces lilacinus = experiment: Antimicrobial activity against Paecilomyces lilacinus by broth microdilution method; conditions: Purpureocillium lilacinum; how it was run: as §5
Acremonium sp. = experiment: Antimicrobial activity against Acremonium sp.by broth microdilution method; how it was run: as §4
[3] = system: Scopulariopsis brevicaulis; experiment: Antimicrobial activity against Scopulariopsis brevicaulis by broth microdilution method; how it was run: as §5
Phialemonium curvatum = experiment: Antimicrobial activity against Phialemonium curvatum by broth microdilution method; conditions: Thyridium curvatum; how it was run: as §5
[4] = Antimicrobial activity against Hormographiella aspergillata by broth microdilution method; conditions: Coprinopsis cinerea; how it was run: as §5
Coprinellus domesticus = experiment: Antimicrobial activity against Hormographiella verticillata by broth microdilution method; how it was run: as §5
Neurospora sitophila = experiment: Antimicrobial activity against Chrysonilia sitophila by broth microdilution method; how it was run: as §4
Scedosporium apiospermum = experiment: Antimicrobial activity against Scedosporium apiospermum by broth microdilution method; how it was run: as §5
Exophiala dermatitidis = experiment: Antimicrobial activity against Exophiala dermatitidis by broth microdilution method
Cladosporium = experiment: Antimicrobial activity against Cladosporium spp. by broth microdilution method; how it was run: as §4
[5] = system: Cladophialophora bantiana; experiment: Antimicrobial activity against Cladophialophora bantiana by broth microdilution method; how it was run: as §4
Scytalidium hyalinum = experiment: Antimicrobial activity against Scytalidium hyalinum by broth microdilution method; conditions: Neoscytalidium hyalinum; how it was run: as §5
Lecythophora hoffmannii = experiment: Antimicrobial activity against Lecythophora hoffmannii by broth microdilution method; conditions: Coniochaeta hoffmannii; how it was run: as §5
Lichtheimia corymbifera = experiment: Antimicrobial activity against Mycocladus corymbiferus by broth microdilution method; how it was run: as §5
Mucor = experiment: Antimicrobial activity against Mucor spp.by broth microdilution method; how it was run: as §5
[6] = system: Cunninghamella bertholletiae; experiment: Antimicrobial activity against Cunninghamella bertholletiae by broth microdilution method; how it was run: as §4
Rhizomucor = experiment: Antimicrobial activity against Rhizomucor spp.by broth microdilution method; how it was run: as §5
Saksenaea vasiformis = experiment: Antimicrobial activity against Saksenaea vasiformis by broth microdilution method; how it was run: as §5
Exophiala jeanselmei = experiment: Antimicrobial activity against Exophiala jeanselmei by broth microdilution method
Beauveria bassiana = experiment: Antimicrobial activity against Beauveria bassiana by broth microdilution method; how it was run: as §4

Compound: CCC(C)n1ncn(-c2ccc(N3CCN(c4ccc(OCC5COC(Cn6cncn6)(c6ccc(Cl)cc6Cl)O5)cc4)CC3)cc2)c1=O (stereo not drawn) [ITRACONAZOLE]
- MIC50 (Candida albicans): 0.02 µg/mL (≈ 0.0283 µM)
- MIC90 (Candida albicans): 0.03 µg/mL (≈ 0.0425 µM)
- MIC50 (Candida tropicalis): 0.02 µg/mL (≈ 0.0283 µM)
- MIC90 (Candida tropicalis): 0.06 µg/mL (≈ 0.085 µM)
- MIC50 (Pichia kudriavzevii): 0.25 µg/mL (≈ 0.354 µM)
- MIC90 (Pichia kudriavzevii): 0.25 µg/mL (≈ 0.354 µM)
- MIC50 (Clavispora lusitaniae): 0.02 µg/mL (≈ 0.0283 µM)
- MIC90 (Clavispora lusitaniae): 0.03 µg/mL (≈ 0.0425 µM)
- MIC50 (Debaryomyces hansenii): 0.12 µg/mL (≈ 0.17 µM)
- MIC90 (Debaryomyces hansenii): > 8 µg/mL
- MIC50 (Pichia norvegensis): 0.12 µg/mL (≈ 0.17 µM)
- MIC90 (Pichia norvegensis): > 8 µg/mL
- MIC50 (Candida metapsilosis): 0.12 µg/mL (≈ 0.17 µM)
- MIC90 (Candida metapsilosis): > 8 µg/mL
- MIC50 (Candida orthopsilosis): 0.12 µg/mL (≈ 0.17 µM)
- MIC90 (Candida orthopsilosis): > 8 µg/mL
- MIC50 [1]: 0.12 µg/mL (≈ 0.17 µM)
- MIC90 [1]: > 8 µg/mL
- MIC50 ([Candida] zeylanoides): 0.12 µg/mL (≈ 0.17 µM)
- MIC90 ([Candida] zeylanoides): > 8 µg/mL
- MIC50 (Saccharomyces cerevisiae): 0.5 µg/mL (≈ 0.709 µM)
- MIC90 (Saccharomyces cerevisiae): 2 µg/mL (≈ 2.83 µM)
- MIC50 [2]: 0.12 µg/mL (≈ 0.17 µM)
- MIC90 [2]: 0.5 µg/mL (≈ 0.709 µM)
- MIC50 (Trichosporon asahii): 0.5 µg/mL (≈ 0.709 µM)
- MIC90 (Trichosporon asahii): > 8 µg/mL
- MIC50 (Trichosporon inkin): 0.12 µg/mL (≈ 0.17 µM)
- MIC90 (Trichosporon inkin): 0.25 µg/mL (≈ 0.354 µM)
- MIC50 (Trichosporon jirovecii): 0.5 µg/mL (≈ 0.709 µM)
- MIC90 (Trichosporon jirovecii): > 8 µg/mL
- MIC50 (Naganishia albida): 0.5 µg/mL (≈ 0.709 µM)
- MIC90 (Naganishia albida): > 8 µg/mL
- MIC50 (Ustilago): 0.5 µg/mL (≈ 0.709 µM)
- MIC90 (Ustilago): > 8 µg/mL
- MIC50 (Trichosporon domesticum): 0.5 µg/mL (≈ 0.709 µM)
- MIC90 (Trichosporon domesticum): > 8 µg/mL
- MIC50 (Trichosporon): 0.5 µg/mL (≈ 0.709 µM)
- MIC90 (Trichosporon): > 8 µg/mL
- MIC50 (Aspergillus versicolor): 0.5 µg/mL (≈ 0.709 µM)
- MIC90 (Aspergillus versicolor): 1 µg/mL (≈ 1.42 µM)
- MIC50 (Aspergillus ustus): 0.5 µg/mL (≈ 0.709 µM)
- MIC90 (Aspergillus ustus): > 8 µg/mL
- MIC50 (Fennellia nivea): 0.5 µg/mL (≈ 0.709 µM)
- MIC90 (Fennellia nivea): > 8 µg/mL
- MIC50 (Aspergillus): 0.5 µg/mL (≈ 0.709 µM)
- MIC90 (Aspergillus): > 8 µg/mL
- MIC50 (Fusarium solani): > 8 µg/mL
- MIC90 (Fusarium solani): > 8 µg/mL
- MIC50 (Paecilomyces lilacinus): > 8 µg/mL
- MIC90 (Paecilomyces lilacinus): > 8 µg/mL
- MIC50 (Acremonium sp.): > 8 µg/mL
- MIC90 (Acremonium sp.): > 8 µg/mL
- MIC50 [3]: > 8 µg/mL
- MIC90 [3]: > 8 µg/mL
- MIC50 (Phialemonium curvatum): > 8 µg/mL
- MIC90 (Phialemonium curvatum): > 8 µg/mL
- MIC50 [4]: > 8 µg/mL
- MIC90 [4]: > 8 µg/mL
- MIC50 (Coprinellus domesticus): > 8 µg/mL
- MIC90 (Coprinellus domesticus): > 8 µg/mL
- MIC50 (Neurospora sitophila): > 8 µg/mL
- MIC90 (Neurospora sitophila): > 8 µg/mL
- MIC50 (Scedosporium apiospermum): 1 µg/mL (≈ 1.42 µM)
- MIC90 (Scedosporium apiospermum): > 8 µg/mL
- MIC50 (Exophiala dermatitidis): 0.12 µg/mL (≈ 0.17 µM)
- MIC90 (Exophiala dermatitidis): > 8 µg/mL
- MIC50 (Cladosporium): 0.12 µg/mL (≈ 0.17 µM)
- MIC90 (Cladosporium): > 8 µg/mL
- MIC50 [5]: 0.12 µg/mL (≈ 0.17 µM)
- MIC90 [5]: > 8 µg/mL
- MIC50 (Scytalidium hyalinum): 0.12 µg/mL (≈ 0.17 µM)
- MIC90 (Scytalidium hyalinum): > 8 µg/mL
- MIC50 (Lecythophora hoffmannii): 0.12 µg/mL (≈ 0.17 µM)
- MIC90 (Lecythophora hoffmannii): > 8 µg/mL
- MIC50 (Lichtheimia corymbifera): 1 µg/mL (≈ 1.42 µM)
- MIC90 (Lichtheimia corymbifera): > 8 µg/mL
- MIC50 (Mucor): > 8 µg/mL
- MIC90 (Mucor): > 8 µg/mL
- MIC50 [6]: > 8 µg/mL
- MIC90 [6]: > 8 µg/mL
- MIC50 (Rhizomucor): > 8 µg/mL
- MIC90 (Rhizomucor): > 8 µg/mL
- MIC50 (Saksenaea vasiformis): > 8 µg/mL
- MIC90 (Saksenaea vasiformis): > 8 µg/mL
- MIC50 (Exophiala jeanselmei): 0.12 µg/mL (≈ 0.17 µM)
- MIC90 (Exophiala jeanselmei): > 8 µg/mL
- MIC50 (Beauveria bassiana): > 8 µg/mL
- MIC90 (Beauveria bassiana): > 8 µg/mL
